What is called IC50 is the concentration that gives 50% inhibition.

The target in experiment [1] is T1, TGF-beta receptor type-1 (Homo sapiens, UniProt P36897).
T1 sequence (P36897 whole entry): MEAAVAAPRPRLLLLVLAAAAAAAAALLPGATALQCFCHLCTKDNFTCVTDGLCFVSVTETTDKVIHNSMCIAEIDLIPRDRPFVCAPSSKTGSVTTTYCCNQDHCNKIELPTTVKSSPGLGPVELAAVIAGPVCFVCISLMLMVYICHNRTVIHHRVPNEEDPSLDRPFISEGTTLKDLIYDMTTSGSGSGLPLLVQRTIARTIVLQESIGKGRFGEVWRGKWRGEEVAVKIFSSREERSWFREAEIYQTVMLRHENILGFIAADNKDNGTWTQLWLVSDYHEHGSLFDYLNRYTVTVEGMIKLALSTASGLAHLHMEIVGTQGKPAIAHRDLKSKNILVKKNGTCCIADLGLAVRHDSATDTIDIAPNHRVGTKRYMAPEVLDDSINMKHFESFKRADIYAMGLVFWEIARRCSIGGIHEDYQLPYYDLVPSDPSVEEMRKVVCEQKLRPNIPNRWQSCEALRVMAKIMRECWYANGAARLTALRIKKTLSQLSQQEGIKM
In words: Stimulation of Transforming growth factor beta receptor I kinase in HepG2 cells. The format is functional, cell-based.

The target in experiment [2] is T1, TGF-beta receptor type-1. In words: Binding affinity to Activin A receptor type II-like kinase (ALK5) in fluorescence polarization binding assay; Range is (3.221-19.588). The method in brief: (§1)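 Purified recombinant GST-ALK5 (residues 198–503), final 10 nM by active-site titration, in 62.5 mM HEPES pH 7.5, 1 mM DTT, 12.5 mM MgCl2, 1.25 mM CHAPS with 1 nM rhodamine green-labelled ATP-competitive ligand. Test compound added over a concentration range; plates read immediately for fluorescence polarization (ex 485/em 530 nm). Binding pIC50 from concentration–response curves; means of two or more experiments, mean pIC50 converted to IC50, with 95% confidence limits.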
A general note: In fluorescence polarisation assays a small probe gives low polarisation when free and higher when bound to something large.

Experiment [3] deals with T1, TGF-beta receptor type-1. In words: Binding affinity to Activin A receptor type II-like kinase (ALK5) in fluorescence polarization binding assay; Range is (0.021-0.042). In outline:
(§2)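 Purified recombinant GST-ALK5 (residues 198–503), final 10 nM by active-site titration, in 62.5 mM HEPES pH 7.5, 1 mM DTT, 12.5 mM MgCl2, 1.25 mM CHAPS with 1 nM rhodamine green-labelled ATP-competitive ligand. Test compound added over a concentration series, plate read immediately by fluorescence polarization (ex 485/em 530 nm). Binding pIC50 from concentration–response curves; mean of two or more experiments, 95% confidence limits converted to IC50.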

Experiment [4] deals with T1, TGF-beta receptor type-1. In words: Binding affinity to Activin A receptor type II-like kinase (ALK5) in fluorescence polarization binding assay; Range is (0.289-3.621). In outline:
as §1

Experiment [5] deals with T2, MAP kinase p38 (Homo sapiens, UniProt O15264+Q15759+Q16539+P53778). Description: Displacement of ATP from p38 MAP kinase by fluorescence polarization assay. Type of experiment: protein assay. In outline:
(§3)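 p38 MAP kinase binding measured by fluorescence polarization: displacement of a fluorescently labelled ATP-competitive inhibitor by a compound concentration series gives a binding IC50. Runs were duplicated or repeated as three separate experiments; 95% confidence limits on pIC50 were converted to IC50 limits.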

In experiment [6] the target is T1, TGF-beta receptor type-1. In words: Inhibition of recombinant Activin A receptor type II-like kinase (ALK5) expressed in baculovirus/Sf9 cells. Type of experiment: cell-based.
Experiment [7] addresses T1, TGF-beta receptor type-1. Description: Binding affinity to Activin A receptor type II-like kinase (ALK5) in fluorescence polarization binding assay; Range is (0.029-0.032).
For experiment [8], the target named is T1, TGF-beta receptor type-1. Description: Binding affinity to Activin A receptor type II-like kinase (ALK5) in fluorescence polarization binding assay; Range is (0.356-4.455). The method in brief: as §2
Experiment [9] has as its target T1, TGF-beta receptor type-1. Description: Binding affinity for Activin A receptor type II-like kinase (ALK5) in fluorescence polarization binding assay. The method in brief:
as §1

The target of experiment [10] is T1, TGF-beta receptor type-1. Description: Binding affinity to Activin A receptor type II-like kinase (ALK5) in fluorescence polarization binding assay; Range is (1.375-9.154). In outline:
as §2

Experiment [11] deals with T1, TGF-beta receptor type-1. In words: Binding affinity to Activin A receptor type II-like kinase (ALK5) in fluorescence polarization binding assay; Range is (2.423-6.540). In outline: as §1
The target in experiment [12] is T1, TGF-beta receptor type-1. Description: Binding affinity to Activin A receptor type II-like kinase (ALK5) in fluorescence polarization binding assay; Range is (0.783-1.764). In outline:
as §2

The target of experiment [13] is T1, TGF-beta receptor type-1. Description: Binding affinity to Activin A receptor type II-like kinase (ALK5) in fluorescence polarization binding assay; Range is (5.326-22.574). In outline:
as §2

Experiment [14] has as its target T1, TGF-beta receptor type-1.
Experiment [15] deals with T1, TGF-beta receptor type-1. Description: Binding affinity to Activin A receptor type II-like kinase (ALK5) in fluorescence polarization binding assay; Range is (0.864-3.661). The method in brief: as §1
Experiment [16] concerns the target T1, TGF-beta receptor type-1. Description: Binding affinity to Activin A receptor type II-like kinase (ALK5) in fluorescence polarization binding assay; Range is (0.038-0.042). In outline: as §2
Experiment [17] has as its target T2, MAP kinase p38. Description: Displacement of ATP from Mitogen-activated protein kinase p38 in fluorescence polarization assay; Range is (0.242-0.545). The method in brief: as §3
The target of experiment [18] is T1, TGF-beta receptor type-1. The source holds these as a separate data set.
Experiment [19] has as its target T2, MAP kinase p38. Description: Displacement of ATP from Mitogen-activated protein kinase p38 in fluorescence polarization assay; Range is (0.208-1.155). In outline: as §3
The target in experiment [20] is T1, TGF-beta receptor type-1. The source holds these as a separate data set.
Experiment [21] concerns the target Mitogen-activated protein kinase kinase kinase 11 (Homo sapiens, UniProt Q16584). In words: Inhibition of MLK3 kinase binding in fluorescence polarization assay.
The target of experiment [22] is Ribosomal protein S6 kinase alpha-5 (Homo sapiens, UniProt O75582). In words: Inhibition of MSK-1 kinase binding in fluorescence polarization assay.
Experiment [23] has as its target Serine/threonine-protein kinase B-raf (Homo sapiens, UniProt P15056). Description: Inhibition of Protein kinase Raf-B binding in fluorescence polarization assay.
The target in experiment [24] is Mitogen-activated protein kinase 10 (Homo sapiens, UniProt P53779). In words: Inhibition of c-Jun N-terminal kinase 3-alpha binding in HTRF assay. Background: Time-resolved FRET reads energy transfer from a long-lived donor to a nearby acceptor.
Experiment [25] deals with Mitogen-activated protein kinase 8 (Homo sapiens, UniProt P45983). Description: Inhibition of c-Jun N-terminal kinase 1-alpha 1 binding in fluorescence polarization assay.
The target of experiment [26] is Proto-oncogene tyrosine-protein kinase LCK (Mus musculus, UniProt P06240). In words: Inhibition of p56 Lck tyrosine kinase binding in HTRF assay.
For experiment [27], the target named is T3, Tyrosine-protein kinase ITK/TSK (Homo sapiens, UniProt Q08881).
T3 sequence (Q08881 whole entry): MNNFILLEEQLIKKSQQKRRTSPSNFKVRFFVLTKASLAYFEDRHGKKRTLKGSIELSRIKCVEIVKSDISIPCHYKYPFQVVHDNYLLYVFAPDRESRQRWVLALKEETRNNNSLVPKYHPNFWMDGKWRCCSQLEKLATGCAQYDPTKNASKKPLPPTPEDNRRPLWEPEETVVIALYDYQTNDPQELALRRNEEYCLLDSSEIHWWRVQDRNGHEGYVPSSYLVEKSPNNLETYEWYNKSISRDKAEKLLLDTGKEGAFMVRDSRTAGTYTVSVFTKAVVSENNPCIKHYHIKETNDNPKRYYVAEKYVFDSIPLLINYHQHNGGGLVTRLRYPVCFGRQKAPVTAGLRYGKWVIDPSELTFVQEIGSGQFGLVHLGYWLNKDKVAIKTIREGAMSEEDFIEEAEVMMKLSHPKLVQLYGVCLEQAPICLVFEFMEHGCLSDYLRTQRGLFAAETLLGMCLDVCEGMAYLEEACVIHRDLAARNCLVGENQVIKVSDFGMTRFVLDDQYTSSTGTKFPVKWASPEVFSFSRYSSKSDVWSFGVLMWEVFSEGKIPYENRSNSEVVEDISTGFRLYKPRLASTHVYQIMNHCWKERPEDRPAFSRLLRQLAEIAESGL

Sequence of Mitogen-activated protein kinase 10 (P53779 whole entry): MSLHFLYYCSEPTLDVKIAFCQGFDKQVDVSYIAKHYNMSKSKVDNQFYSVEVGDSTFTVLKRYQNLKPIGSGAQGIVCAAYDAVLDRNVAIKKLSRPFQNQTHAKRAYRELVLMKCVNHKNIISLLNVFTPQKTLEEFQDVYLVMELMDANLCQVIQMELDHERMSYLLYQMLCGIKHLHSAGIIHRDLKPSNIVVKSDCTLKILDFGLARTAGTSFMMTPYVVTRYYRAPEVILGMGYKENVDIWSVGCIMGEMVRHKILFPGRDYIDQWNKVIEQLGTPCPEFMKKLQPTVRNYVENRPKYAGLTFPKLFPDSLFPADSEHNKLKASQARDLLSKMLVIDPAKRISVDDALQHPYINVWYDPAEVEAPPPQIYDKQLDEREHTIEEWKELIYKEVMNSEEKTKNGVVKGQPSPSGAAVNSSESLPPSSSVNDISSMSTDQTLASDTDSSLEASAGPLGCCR
Sequence of Mitogen-activated protein kinase 8 (P45983 whole entry): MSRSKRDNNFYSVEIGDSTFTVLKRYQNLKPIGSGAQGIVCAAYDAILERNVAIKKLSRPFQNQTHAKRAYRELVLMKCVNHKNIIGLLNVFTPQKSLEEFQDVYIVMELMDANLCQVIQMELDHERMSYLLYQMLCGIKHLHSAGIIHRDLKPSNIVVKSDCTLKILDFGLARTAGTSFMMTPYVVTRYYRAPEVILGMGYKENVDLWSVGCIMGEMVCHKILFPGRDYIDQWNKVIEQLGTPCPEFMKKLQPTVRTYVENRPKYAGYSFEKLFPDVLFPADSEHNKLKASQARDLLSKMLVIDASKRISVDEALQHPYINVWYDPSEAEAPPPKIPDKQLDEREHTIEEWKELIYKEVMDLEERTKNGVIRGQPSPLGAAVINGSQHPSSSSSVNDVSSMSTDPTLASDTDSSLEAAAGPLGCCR
Sequence of Mitogen-activated protein kinase kinase kinase 11 (Q16584 whole entry): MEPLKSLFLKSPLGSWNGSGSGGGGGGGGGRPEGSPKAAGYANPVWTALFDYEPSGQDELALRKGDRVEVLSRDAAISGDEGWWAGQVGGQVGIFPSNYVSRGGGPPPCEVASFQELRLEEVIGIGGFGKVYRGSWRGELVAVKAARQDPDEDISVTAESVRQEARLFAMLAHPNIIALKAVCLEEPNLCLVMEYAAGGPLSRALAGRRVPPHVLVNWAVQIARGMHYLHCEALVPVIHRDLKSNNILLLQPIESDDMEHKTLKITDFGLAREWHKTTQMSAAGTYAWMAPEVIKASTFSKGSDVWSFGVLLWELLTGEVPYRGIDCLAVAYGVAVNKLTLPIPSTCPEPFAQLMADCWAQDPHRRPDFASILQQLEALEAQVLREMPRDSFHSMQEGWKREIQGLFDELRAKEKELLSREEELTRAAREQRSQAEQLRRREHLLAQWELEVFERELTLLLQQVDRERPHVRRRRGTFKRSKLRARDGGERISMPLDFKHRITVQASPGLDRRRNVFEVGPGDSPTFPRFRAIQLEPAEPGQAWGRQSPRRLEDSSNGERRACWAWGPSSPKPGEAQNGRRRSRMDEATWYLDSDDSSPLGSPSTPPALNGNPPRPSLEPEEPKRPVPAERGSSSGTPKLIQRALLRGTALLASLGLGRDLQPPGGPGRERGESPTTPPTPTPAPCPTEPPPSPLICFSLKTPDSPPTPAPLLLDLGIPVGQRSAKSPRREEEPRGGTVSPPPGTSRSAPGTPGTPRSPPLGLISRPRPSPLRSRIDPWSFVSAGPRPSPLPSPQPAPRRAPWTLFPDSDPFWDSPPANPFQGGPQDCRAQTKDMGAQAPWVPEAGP
Sequence of Proto-oncogene tyrosine-protein kinase LCK (P06240 whole entry): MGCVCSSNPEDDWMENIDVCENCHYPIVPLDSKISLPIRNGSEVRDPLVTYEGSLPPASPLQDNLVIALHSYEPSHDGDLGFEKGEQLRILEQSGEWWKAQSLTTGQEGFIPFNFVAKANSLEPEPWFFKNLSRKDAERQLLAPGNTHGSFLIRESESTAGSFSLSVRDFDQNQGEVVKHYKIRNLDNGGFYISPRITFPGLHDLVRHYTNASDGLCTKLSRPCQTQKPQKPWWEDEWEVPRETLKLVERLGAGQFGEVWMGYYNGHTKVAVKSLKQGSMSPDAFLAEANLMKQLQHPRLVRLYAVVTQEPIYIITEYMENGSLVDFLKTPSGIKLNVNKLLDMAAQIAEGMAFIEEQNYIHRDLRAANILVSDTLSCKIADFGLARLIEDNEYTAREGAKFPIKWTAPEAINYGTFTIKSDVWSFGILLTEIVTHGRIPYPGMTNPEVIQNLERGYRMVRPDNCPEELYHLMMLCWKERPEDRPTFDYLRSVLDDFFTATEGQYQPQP
Sequence of Serine/threonine-protein kinase B-raf (P15056 whole entry): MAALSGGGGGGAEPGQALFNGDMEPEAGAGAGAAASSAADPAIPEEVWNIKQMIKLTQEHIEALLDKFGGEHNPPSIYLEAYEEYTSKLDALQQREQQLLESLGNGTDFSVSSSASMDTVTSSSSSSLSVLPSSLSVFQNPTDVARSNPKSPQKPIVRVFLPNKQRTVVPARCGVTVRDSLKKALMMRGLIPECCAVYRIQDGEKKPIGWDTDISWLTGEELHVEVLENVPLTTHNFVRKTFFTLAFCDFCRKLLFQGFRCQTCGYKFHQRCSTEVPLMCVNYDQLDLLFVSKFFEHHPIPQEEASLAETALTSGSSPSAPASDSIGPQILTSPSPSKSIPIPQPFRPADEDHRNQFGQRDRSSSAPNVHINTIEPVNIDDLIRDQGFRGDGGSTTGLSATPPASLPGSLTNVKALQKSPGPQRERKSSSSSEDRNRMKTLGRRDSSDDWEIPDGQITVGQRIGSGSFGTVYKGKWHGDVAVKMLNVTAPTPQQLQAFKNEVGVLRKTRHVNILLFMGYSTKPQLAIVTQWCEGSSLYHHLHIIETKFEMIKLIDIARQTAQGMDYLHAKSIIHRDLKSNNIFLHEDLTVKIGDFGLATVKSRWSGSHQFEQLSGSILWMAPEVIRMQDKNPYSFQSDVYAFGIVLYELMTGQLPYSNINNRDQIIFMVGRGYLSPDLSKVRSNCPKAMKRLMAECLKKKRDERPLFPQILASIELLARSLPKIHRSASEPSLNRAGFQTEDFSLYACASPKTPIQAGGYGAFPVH
Sequence of Ribosomal protein S6 kinase alpha-5 (O75582 whole entry): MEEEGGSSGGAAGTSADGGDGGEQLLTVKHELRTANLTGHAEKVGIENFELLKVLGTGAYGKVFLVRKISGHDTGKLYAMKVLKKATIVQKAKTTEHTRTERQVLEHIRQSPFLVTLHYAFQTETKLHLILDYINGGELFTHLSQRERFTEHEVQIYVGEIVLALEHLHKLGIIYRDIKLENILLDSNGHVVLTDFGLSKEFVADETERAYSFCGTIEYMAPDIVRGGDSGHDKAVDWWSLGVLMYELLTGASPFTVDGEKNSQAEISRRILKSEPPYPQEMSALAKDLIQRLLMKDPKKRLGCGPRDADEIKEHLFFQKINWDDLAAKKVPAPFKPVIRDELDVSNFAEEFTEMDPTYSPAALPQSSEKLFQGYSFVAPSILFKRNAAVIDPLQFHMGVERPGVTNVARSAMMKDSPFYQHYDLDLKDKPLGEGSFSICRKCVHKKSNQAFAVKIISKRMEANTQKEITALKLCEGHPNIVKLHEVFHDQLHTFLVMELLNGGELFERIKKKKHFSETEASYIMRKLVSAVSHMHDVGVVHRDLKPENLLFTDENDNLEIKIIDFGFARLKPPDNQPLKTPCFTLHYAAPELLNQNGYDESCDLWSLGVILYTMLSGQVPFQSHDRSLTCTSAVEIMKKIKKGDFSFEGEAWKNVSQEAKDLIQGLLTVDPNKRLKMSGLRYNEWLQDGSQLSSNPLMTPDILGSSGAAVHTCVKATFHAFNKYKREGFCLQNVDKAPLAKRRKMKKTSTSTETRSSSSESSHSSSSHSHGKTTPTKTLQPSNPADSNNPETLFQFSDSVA

Regarding `Nc1nc(-c2ccccn2)c(-c2ccnc3ncccc23)s1`, the 50% inhibitory concentration (IC50) on TGF-beta receptor type-1 [1] is > 10000 nM; on TGF-beta receptor type-1 [2], 7940 nM.

With `Cc1ccnc2ccc(-c3sc(N)nc3-c3ccccn3)nc12`, the IC50 is 220 nM against TGF-beta receptor type-1 [1] and 30 nM on TGF-beta receptor type-1 [3].

In the case of `Nc1nc(-c2cc(Cl)ccn2)c(-c2ccnc3ccccc23)s1`, the IC50 at TGF-beta receptor type-1 [1] was > 10000 nM; at TGF-beta receptor type-1 [4] it was 1020 nM.

Consider `c1ccc(-c2n[nH]cc2-c2ccc3ncccc3n2)nc1`, for which the IC50 against TGF-beta receptor type-1 [1] is 50 nM; at MAP kinase p38 [5], > 16000 nM; on TGF-beta receptor type-1 [6], 19 nM; at TGF-beta receptor type-1 [7], 30 nM.

Regarding `Nc1nc(-c2ccccc2F)c(-c2ccnc3ccccc23)s1`, the results for the IC50 on TGF-beta receptor type-1 [1] and on TGF-beta receptor type-1 [8] were 6670 nM and 1250 nM, respectively.

Consider `COc1ccccc1-c1nc(N)sc1-c1ccnc2ccccc12`, for which the IC50 on TGF-beta receptor type-1 [9] and on TGF-beta receptor type-1 [1] was > 10000 nM in each case.

In the case of `Nc1nc(-c2ccccn2)c(-c2ccc3ccccc3n2)s1`, the IC50 against TGF-beta receptor type-1 [1] is > 10000 nM; at TGF-beta receptor type-1 [10], 3540 nM.

With `Cc1ccc(-c2nc(N)sc2-c2ccnc3ccccc23)nc1`, the IC50 at TGF-beta receptor type-1 [9] and against TGF-beta receptor type-1 [1] was > 10000 nM each time.

Consider `Nc1nc(-c2cccnc2)c(-c2ccnc3ccccc23)s1`, for which the IC50 is > 10000 nM at TGF-beta receptor type-1 [1] and 3980 nM on TGF-beta receptor type-1 [11].

`Cc1cccc(-c2nc(N)sc2-c2ccc3ncccc3n2)n1`: the IC50 on MAP kinase p38 [5] was > 16000 nM.

`CCOc1ccc2nc(-c3sc(N)nc3-c3ccccn3)ccc2n1`: the IC50 on TGF-beta receptor type-1 [9] and on TGF-beta receptor type-1 [1] was > 10000 nM each time.

In the case of `Nc1nc(-c2nccs2)c(-c2ccnc3ccccc23)s1`, the results for the IC50 at TGF-beta receptor type-1 [1] and at TGF-beta receptor type-1 [12] were 6580 nM and 1170 nM, respectively.

`Nc1nc(-c2ccccn2)c(-c2cccc3ccccc23)s1`: the half-maximal inhibitory concentration (IC50) against TGF-beta receptor type-1 [1] is > 10000 nM; on TGF-beta receptor type-1 [13], 11000 nM.

Regarding `Cc1ccc2nccc(-c3sc(N)nc3-c3ccccn3)c2n1`, the values for the IC50 at TGF-beta receptor type-1 [1] and against TGF-beta receptor type-1 [14] were 260 nM and 380 nM, respectively.

With `Nc1nc(-c2ccc(Cl)cn2)c(-c2ccnc3ccccc23)s1`, the IC50 against TGF-beta receptor type-1 [1] was > 10000 nM; at TGF-beta receptor type-1 [15], 1770 nM.

As to `Nc1nc(-c2ccccn2)c(-c2ccc3ncccc3n2)s1` [GW693481X], the IC50 on TGF-beta receptor type-1 [1] is 120 nM; on MAP kinase p38 [5], > 16000 nM; at TGF-beta receptor type-1 [6], 20 nM; on TGF-beta receptor type-1 [16], 40 nM.

Regarding `Nc1nc(-c2cccc(Cl)c2)c(-c2ccc3ncccc3n2)s1` [GW780159X], the IC50 amounted to 360 nM at MAP kinase p38 [17], 10 nM on TGF-beta receptor type-1 [1], 10 nM at TGF-beta receptor type-1 [6] and 20 nM against TGF-beta receptor type-1 [18].

For `Nc1nc(-c2ccc(F)cc2)c(-c2ccc3ncccc3n2)s1` [GW785804X], the half-maximal inhibitory concentration (IC50) was found to be 490 nM on MAP kinase p38 [19], 30 nM at TGF-beta receptor type-1 [1], 10 nM at TGF-beta receptor type-1 [6] and 40 nM against TGF-beta receptor type-1 [20].

For `Cc1cccc(-c2n[nH]cc2-c2ccc3ncccc3n2)n1` [GW786460X], the IC50 in experiment [21], in [22], in experiment [23], in experiment [24], in experiment [25] and in experiment [26] was > 16000 nM throughout. Also, in [27], the IC50 is > 16000 nM.

These data come from ChEMBL document CHEMBL1138735, “Identification of 1,5-naphthyridine derivatives as a novel series of potent and selective TGF-beta type I receptor inhibitors” (J Med Chem, 2004).
